pKi: −log10 of the molar value.
What was measured:
[1] = Oral bioavailability in rat; format: ADME, organism-based; settings: in vivo
How it was run: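 Male SD rats with jugular cannulas were fasted overnight and dosed either by tail-vein IV bolus or orally (n = 3 per route). Serial jugular blood samples were taken up to 8 h. Plasma was frozen at −20 °C, protein-precipitated with acetonitrile containing internal standard, and quantified by LC-MS/MS.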

[2] = target: GABA-A receptor; alpha-1/beta-3/gamma-2 (Homo sapiens) (UniProt P14867+P18507+P28472); experiment: Percent maximum change in electrophysiological response in Xenopus oocytes expressing alpha-1-beta-3-gamma-2 GABA-A receptor; format: functional, cell-based; settings: Oocyte
How it was run: (§1)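 Two-electrode voltage clamp on Xenopus oocytes injected with human GABA-A subunit cDNAs, 24-72 h expression, perfused with modified Barth's medium at pH 7.5, clamped between -40 and -70 mV. The GABA EC20 was titrated against a 3 mM GABA maximum. […] Result is % change of control current, mean ± SE of ≥4 oocytes.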

[3] = target: T1, GABA-A receptor; alpha-3/beta-3/gamma-2 (Homo sapiens, UniProt P18507+P28472+P34903); experiment: Binding affinity towards human gamma-aminobutyric-acid A receptor alpha-3-beta-3-gamma-2 using [3H]Ro-151788 expressed in L(tk-) cells; format: cell-based
T1 sequence (P18507 whole entry): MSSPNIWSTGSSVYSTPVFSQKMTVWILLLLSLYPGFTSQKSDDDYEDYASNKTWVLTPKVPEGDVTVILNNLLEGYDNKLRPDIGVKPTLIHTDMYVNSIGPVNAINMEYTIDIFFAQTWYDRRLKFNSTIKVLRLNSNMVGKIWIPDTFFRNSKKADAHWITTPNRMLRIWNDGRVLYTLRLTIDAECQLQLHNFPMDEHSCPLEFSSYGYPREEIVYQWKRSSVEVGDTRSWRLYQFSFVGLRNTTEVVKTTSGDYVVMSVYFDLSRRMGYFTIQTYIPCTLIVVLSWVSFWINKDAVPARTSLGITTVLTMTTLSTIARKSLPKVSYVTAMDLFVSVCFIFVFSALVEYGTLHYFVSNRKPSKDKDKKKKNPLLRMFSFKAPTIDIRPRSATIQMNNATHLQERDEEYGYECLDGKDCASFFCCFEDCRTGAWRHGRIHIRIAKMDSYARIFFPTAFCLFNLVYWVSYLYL
T1 sequence (P28472 whole entry): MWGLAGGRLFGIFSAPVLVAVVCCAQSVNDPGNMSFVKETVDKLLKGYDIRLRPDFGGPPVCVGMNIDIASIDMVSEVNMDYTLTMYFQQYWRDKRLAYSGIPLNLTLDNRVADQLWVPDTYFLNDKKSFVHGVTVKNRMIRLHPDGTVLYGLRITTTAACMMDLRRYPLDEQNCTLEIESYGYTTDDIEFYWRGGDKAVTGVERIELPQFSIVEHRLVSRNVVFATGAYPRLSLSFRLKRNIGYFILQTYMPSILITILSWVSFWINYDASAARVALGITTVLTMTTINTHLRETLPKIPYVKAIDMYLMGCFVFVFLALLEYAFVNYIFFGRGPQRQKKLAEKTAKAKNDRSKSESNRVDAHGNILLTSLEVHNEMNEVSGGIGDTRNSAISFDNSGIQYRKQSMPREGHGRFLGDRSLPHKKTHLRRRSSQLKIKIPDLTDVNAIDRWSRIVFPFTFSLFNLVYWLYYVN
T1 sequence (P34903 whole entry): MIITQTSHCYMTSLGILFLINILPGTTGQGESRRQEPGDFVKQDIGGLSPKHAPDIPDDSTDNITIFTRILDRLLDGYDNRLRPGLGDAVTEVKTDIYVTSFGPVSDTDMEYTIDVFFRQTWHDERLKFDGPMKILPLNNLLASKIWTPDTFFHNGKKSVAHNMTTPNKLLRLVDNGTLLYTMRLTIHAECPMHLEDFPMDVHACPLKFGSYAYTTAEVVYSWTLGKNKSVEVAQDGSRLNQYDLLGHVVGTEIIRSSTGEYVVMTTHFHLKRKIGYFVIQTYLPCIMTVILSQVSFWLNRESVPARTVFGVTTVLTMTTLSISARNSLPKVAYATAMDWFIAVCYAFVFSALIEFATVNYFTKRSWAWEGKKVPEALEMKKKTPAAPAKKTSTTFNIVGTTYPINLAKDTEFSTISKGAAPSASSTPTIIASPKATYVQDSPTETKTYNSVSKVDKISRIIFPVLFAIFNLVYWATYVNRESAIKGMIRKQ

[4] = target: T2, GABA-A receptor; alpha-2/beta-3/gamma-2 (Homo sapiens, UniProt P18507+P28472+P47869); experiment: Binding affinity towards human gamma-aminobutyric-acid A receptor alpha-2-beta-3-gamma-2 using [3H]Ro-151788 expressed in L(tk-) cells; format: cell-based
T2 sequence (P18507 whole entry): T1 sequence (P18507 whole entry)
T2 sequence (P28472 whole entry): T1 sequence (P28472 whole entry)
T2 sequence (P47869 whole entry): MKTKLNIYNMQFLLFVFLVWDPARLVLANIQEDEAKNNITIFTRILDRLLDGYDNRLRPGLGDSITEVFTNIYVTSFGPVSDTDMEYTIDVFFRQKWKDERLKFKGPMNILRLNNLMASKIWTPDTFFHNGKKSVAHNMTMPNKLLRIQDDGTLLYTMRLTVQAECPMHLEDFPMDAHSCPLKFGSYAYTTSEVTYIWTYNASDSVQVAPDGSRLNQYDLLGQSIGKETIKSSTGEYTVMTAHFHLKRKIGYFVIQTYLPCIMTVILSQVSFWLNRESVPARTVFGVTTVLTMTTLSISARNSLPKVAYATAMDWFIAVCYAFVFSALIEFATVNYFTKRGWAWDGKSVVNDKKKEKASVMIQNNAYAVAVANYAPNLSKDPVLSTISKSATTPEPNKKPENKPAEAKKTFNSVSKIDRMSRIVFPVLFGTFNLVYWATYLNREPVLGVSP

[5] = target: GABA A receptor alpha-4/beta-3/gamma-2 (Homo sapiens, UniProt P18507+P28472+P48169); experiment: Inhibition of [3H]-Ro-15-1788 binding to human alpha-4-beta-3-gamma-2 GABA-A receptor expressed in L(tk-) cells; format: cell-based
[6] = target: GABA-A receptor; alpha-3/beta-3/gamma-2 (Homo sapiens) (UniProt P18507+P28472+P34903); experiment: Percent change in electrophysiological response in Xenopus oocytes expressing Alpha3-beta3-gamma2 GABA-A receptor; format: functional, cell-based; settings: Oocyte; how it was run: as §1
[7] = target: GABA-A receptor; alpha-2/beta-3/gamma-2 (Homo sapiens) (UniProt P18507+P28472+P47869); experiment: Percent change in electrophysiological response in Xenopus oocytes expressing Alpha2-beta3-gamma2 GABA-A receptor; format: functional, cell-based; settings: Oocyte; how it was run: as §1

Chain of GABA A receptor alpha-4/beta-3/gamma-2 (P48169 whole entry, one chain of several): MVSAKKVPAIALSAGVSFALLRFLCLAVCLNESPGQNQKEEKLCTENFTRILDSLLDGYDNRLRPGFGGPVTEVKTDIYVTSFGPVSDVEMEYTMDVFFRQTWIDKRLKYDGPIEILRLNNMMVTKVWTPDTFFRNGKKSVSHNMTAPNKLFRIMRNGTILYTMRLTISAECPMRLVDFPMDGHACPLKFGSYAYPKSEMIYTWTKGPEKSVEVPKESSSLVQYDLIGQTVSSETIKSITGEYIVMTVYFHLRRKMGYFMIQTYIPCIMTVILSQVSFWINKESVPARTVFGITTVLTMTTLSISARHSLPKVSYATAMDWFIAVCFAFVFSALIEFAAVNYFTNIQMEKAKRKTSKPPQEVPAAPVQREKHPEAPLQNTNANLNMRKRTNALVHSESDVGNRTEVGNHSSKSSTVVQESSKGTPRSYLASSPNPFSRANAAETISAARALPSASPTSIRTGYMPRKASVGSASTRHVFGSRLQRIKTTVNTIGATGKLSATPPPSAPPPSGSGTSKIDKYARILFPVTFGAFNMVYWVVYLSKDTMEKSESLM

## Cc1cc(-c2nnc3c4ccccc4c(OCc4ccccn4)nn23)no1
[1]
  bioavailability: 41%
[2]
  Efficacy: -14%
[3]
  pKi: 8.85
[4]
  pKi: 8.57
[5]
  pKi: 6.61
[6]
  Efficacy: -4%
[7]
  Efficacy: 15%
